Compound activity: PubChem, Broad Institute
Compounds with a hit are over-represented: about 2.3% of the library has one in this group of screens.
Cneo AK release: Cryptococcus neoformans lysis via adenylate kinase release. lysis activity, % at 15 µM. C. neoformans lysis, adenylate kinase release luminescence, 4 h; normalised: neutral wells 0, clomiphene wells 100. hit rate 0.2% among 360,000. AID 651654;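 active = mean lysis activity across replicates of at least 80%, whatever share of replicates individually reach that level; inactive = mean lysis activity below 80%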
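Schedule: static 4 h at 37 °C with compound, 1 h detection; system: C. neoformans cells; benchmarks: Clomiphene as positive control; buffer or medium: fresh YPD medium; measure: luminescence rise reflecting yeast cell lysis; measured by: luminescent adenylate kinase detection reagent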
C2C12 statin: protects C2C12 myotubes from simvastatin toxicity. ATP luminescence, 48 h; scaled: DMSO 0, geranylgeraniol control 100. rescue of ATP level, % at 7.49 µM. hit rate 0.78% among 330,000;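 active = mean ATP rescue above about 67%, or every replicate alone reaching that limit, limit read from the data, passing the limit was not always enough; inconclusive = no clear call, values can overlap the other calls; inactive = mean under the limit and some replicate under it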;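 note: myotubes were challenged with 10 µM simvastatin during compound exposure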
CFTR F508del cor: correctors of CFTR F508del function in bronchial epithelial cells | activity (quench increase), % at 7.58 µM | CFBE cells, YFP halide quenching; stimulated with forskolin plus potentiator P3; % fluorescence drop versus neutral controls | AID 720511 | hit rate 0.36% among 350,000;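 active = mean added fluorescence quench of at least 8% versus neutral control, with both replicates also reaching 8%; inconclusive = only one of the mean or replicate conditions met; inactive = mean below 8% and not both replicates reaching 8%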;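 note: cells transiently co-express mutant CFTR-F508del with the halide-sensitive YFP; corrector assay measuring rescue of mutant channel to the surface after 24 h compound exposure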
PDI inh: blocks human protein disulfide isomerase activity; hit rate 0.052% among 350,000; inhibition, % at 10 µM; PDI insulin aggregation turbidity, A650, 90 min; P07237;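 active = mean inhibition across replicates of 30% or more, whatever share of single replicates reach that level; inconclusive = mean inhibition below 30% while every single replicate reaches 30%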
ERp5 block: ERp5 (human) disulfide isomerase inhibition; inhibition, % at 9.99 µM; hit rate 0.05% among 350,000; AID 651711; Q15084; ERp5 insulin aggregation, absorbance 650 nm, 90 min;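 active = mean replicate inhibition above about 25%, with every replicate also reaching it, limit read from the data, passing the limit was not always enough; inconclusive = only one of those two criteria met; inactive = neither criterion met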
Target sequence (Q15084 whole entry, looked up): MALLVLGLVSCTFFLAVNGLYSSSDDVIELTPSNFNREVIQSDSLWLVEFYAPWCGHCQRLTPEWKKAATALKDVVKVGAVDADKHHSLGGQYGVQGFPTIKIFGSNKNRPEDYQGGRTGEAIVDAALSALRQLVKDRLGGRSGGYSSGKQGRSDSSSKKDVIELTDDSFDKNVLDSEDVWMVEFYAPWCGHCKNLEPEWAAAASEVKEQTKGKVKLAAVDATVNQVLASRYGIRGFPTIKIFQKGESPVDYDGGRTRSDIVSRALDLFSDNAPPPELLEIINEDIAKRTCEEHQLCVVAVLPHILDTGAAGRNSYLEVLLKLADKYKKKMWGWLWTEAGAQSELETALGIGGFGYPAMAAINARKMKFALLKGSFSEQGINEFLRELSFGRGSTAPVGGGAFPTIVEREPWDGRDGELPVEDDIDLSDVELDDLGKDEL
DENV2 CPE: DENV2-induced cell death inhibition | DENV2-infected cells, cytopathic effect rescue, plate reader | CPE inhibition, % at 9.99 µM | hit rate 1.7% among 350,000 | AID 651640; in the data active = CPE inhibition above about 20%, passing the limit was not always enough; inconclusive = no clear call, values can overlap the other calls; tested in BHK-21 cells;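 note: 0% = median of neutral control wells and 100% = median of positive control wells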
Numbers without * were called inactive; ? = inconclusive; / = no result shown.

SMILES | Cneo AK release | C2C12 statin | CFTR F508del cor | PDI inh | ERp5 block | DENV2 CPE
C[C@H](CO)N1C[C@H](C)[C@H](CN(C)C(=O)Nc2cccc3ccccc23)OCCCC[C@H](C)Oc2ccc(NS(=O)(=O)c3cccs3)cc2C1=O | 2 | 34 | 0 | / | 2 | ?
O=C(C[C@@H]1CC[C@@H]2[C@H](COC[C@@H](O)CN2Cc2ccccc2)O1)N[C@H]1CCN(Cc2ccccc2)C1 | -1 | 7 | 2 | / | -5 | -3
Cn1cc(CN(CCCN2CCOCC2)C(=S)Nc2cccc(Cl)c2)c2ccccc21 | -3 | / | 1 | 2 | -3 | 40*
Cc1[nH]nc2c1C(=O)CC(C)(C)C2 | 6 | -11 | / | 2 | / | /
CO[C@H]1CN(C)C(=O)c2ccc(NC(=O)CC(F)(F)F)cc2OC[C@@H](C)N(C(=O)c2ccccc2F)C[C@H]1C | / | / | -3 | / | 5 | 62*
Cc1cccc(C)c1NC(=S)NC(C)CCc1ccccc1 (stereo not given) | 6 | -4 | 3 | -10 | -2 | 47*
CNC(=S)NNC(=O)c1ccc2c(c1)OCO2 | / | / | 1 | -7 | 1 | 2
COc1ccc(N2CCN(c3cc(C(=O)NC4CCCCC4)ncn3)CC2)cc1OC | 0 | -3 | 2 | 2 | 5 | 22*
O=C(C1CCCCC1)N1CC2(C1)[C@H](c1ccccc1)[C@H](CO)N2C(=O)c1cccnc1 | / | / | 1 | / | -3 | 28*
COc1ccc(CNC(=O)CN(C(=O)c2csnn2)c2cccc3c2CCCC3)cc1 | 0 | 73* | 0 | 4 | 0 | -3
CNC[C@H]1OCCCC[C@H](C)Oc2ccc(NC(=O)C3CCCCC3)cc2C(=O)N([C@H](C)CO)C[C@@H]1C | 1 | -10 | -4 | / | 1 | -4
C[C@H](CO)N1C[C@H](C)[C@@H](CN(C)S(=O)(=O)c2cn(C)cn2)Oc2ccc(NC(=O)CCCCCC(=O)Nc3ccccc3N)cc2C1=O | -5 | 35 | 0 | / | -1 | -2
CC(=O)N[C@@H]1C[C@@H]2O[C@H](CO)CC[C@@H]2O[C@@H]1CCc1ccc(C#CC2(O)CCCC2)cc1 | / | / | -1 | / | 19 | 21*
Cc1ccc(S(=O)(=O)Nc2ccc3nc(C)sc3c2)cc1 | / | / | / | 6 | / | /
C[C@@H]1CN([C@H](C)CO)C(=O)c2cc(NC(=O)Nc3ccc(F)cc3)ccc2O[C@@H](C)CCCCO[C@@H]1CN(C)S(=O)(=O)c1cccs1 | -4 | -64 | -3 | / | -1 | 21*
O=C(NC(Cc1ccccc1)C(=O)N1CCCCCC1)c1ccccc1 (stereo not given) | -3 | -1 | 1 | 10 | 4 | -2
C[C@H]1CN([C@@H](C)CO)C(=O)Cc2cc(NS(=O)(=O)c3ccccc3)ccc2O[C@H]1CN(C)Cc1ccc(C(=O)O)cc1 | / | -6 | -2 | / | 11 | 17
O=C(C[C@H]1CC[C@@H]2[C@H](COC[C@H](O)CN2Cc2cccc(-c3ccncc3)c2)O1)N1CCN(c2ccccc2)CC1 | 2 | 12 | -2 | / | 1 | -6
Cc1ccc(/C=N/c2sc3c(c2C#N)CCC3)s1 | -2 | 120* | / | -4 | / | /
Cc1cccc(NC(=S)NCC23C=CC(O2)C2C(=O)N(c4ccc(Cl)cc4)C(=O)C23)c1 (stereo not given) | / | / | 0 | ? | / | /
O=C(C[C@H]1CC[C@H]2[C@@H](COC[C@H](O)CN2CCc2ccccc2)O1)NCCCN1CCOCC1 | 0 | -1 | -6 | / | -1 | 4
Cc1noc(C)c1S(=O)(=O)N(C)C[C@H]1OCCCC[C@H](C)Oc2ccc(NC(=O)Nc3ccc4c(c3)OCO4)cc2C(=O)N([C@@H](C)CO)C[C@@H]1C | 10 | / | 3 | / | / | 3
COc1cccc(-c2ncc3ccccc3c2COC(=O)c2ccc(F)cc2)c1 | -1 | 13 | 2 | -5 | -1 | 102*
